The record followed here is ChEMBL document CHEMBL3407460, “Synthesis of novel thiazole-based 8,9-dihydro-7H-pyrimido[4,5-b][1,4]diazepines as potential antitumor and antifungal agents” (2015).

Holding throughout (type): functional
Experiment [1] deals with Cryptococcus neoformans. Description: Antifungal activity against Cryptococcus neoformans ATCC 32264 assessed as growth inhibition at 31.25 ug/ml after 48 hrs by broth microdilution method. As to conditions: ATCC 32264, 48 h. The essentials:
(§1)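 CLSI M27-A3 broth microdilution in RPMI-1640. Compound stocks were made in DMSO (final at most 1%) and tested at final levels of 250 to 0.98. Inoculum was 1–5 × 10^3 CFU/mL, incubated 48 h at 30 °C in a moist, dark chamber. Growth and sterility control wells were included.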
In general terms: Dilution methods test growth across graded concentrations, often in twofold steps.

Experiment [2] relates to Cryptococcus neoformans. The experiment is described as follows: Antifungal activity against Cryptococcus neoformans ATCC 32264 assessed as growth inhibition at 7.81 ug/ml after 48 hrs by broth microdilution method. Conditions: ATCC 32264, 48 h. The essentials:
as §1

Experiment [3] has as its system Candida albicans. Description: Antifungal activity against Candida albicans ATCC 10231 assessed as growth inhibition at 125 ug/ml after 48 hrs by broth microdilution method. As to conditions: ATCC 10231, 48 h. The essentials:
as §1

The subject of experiment [4] is Candida albicans. The experiment is described as follows: Antifungal activity against Candida albicans ATCC 10231 assessed as growth inhibition at 7.81 ug/ml after 48 hrs by broth microdilution method. Conditions: ATCC 10231, 48 h. The essentials: as §1
The test system of experiment [5] is Cryptococcus neoformans. The experiment is described as follows: Antifungal activity against Cryptococcus neoformans ATCC 32264 assessed as growth inhibition at 125 ug/ml after 48 hrs by broth microdilution method. Conditions: ATCC 32264, 48 h. The essentials: as §1
The subject of experiment [6] is Cryptococcus neoformans. The experiment is described as follows: Antifungal activity against Cryptococcus neoformans ATCC 32264 assessed as growth inhibition at 3.9 ug/ml after 48 hrs by broth microdilution method. Conditions: ATCC 32264, 48 h. The essentials: as §1
Experiment [7] has as its system Candida albicans. The experiment is described as follows: Antifungal activity against Candida albicans ATCC 10231 assessed as growth inhibition at 62.5 ug/ml after 48 hrs by broth microdilution method. Conditions: ATCC 10231, 48 h. The essentials: as §1
Experiment [8] deals with Cryptococcus neoformans. Description: Antifungal activity against Cryptococcus neoformans ATCC 32264 assessed as growth inhibition at 250 ug/ml after 48 hrs by broth microdilution method. As to conditions: ATCC 32264, 48 h. The essentials: as §1
For experiment [9], the system named is Cryptococcus neoformans. Description: Antifungal activity against Cryptococcus neoformans ATCC 32264 assessed as growth inhibition at 15.62 ug/ml after 48 hrs by broth microdilution method. Conditions: ATCC 32264, 48 h. The procedure, abridged: as §1
For experiment [10], the system named is Candida albicans. Description: Antifungal activity against Candida albicans ATCC 10231 assessed as growth inhibition at 15.62 ug/ml after 48 hrs by broth microdilution method. As to conditions: ATCC 10231, 48 h. The essentials: as §1
For experiment [11], the system named is Candida albicans. The experiment is described as follows: Antifungal activity against Candida albicans ATCC 10231 assessed as growth inhibition at 31.25 ug/ml after 48 hrs by broth microdilution method. As to conditions: ATCC 10231, 48 h. The essentials:
as §1

Experiment [12] relates to Candida albicans. Description: Antifungal activity against Candida albicans ATCC 10231 assessed as growth inhibition at 3.9 ug/ml after 48 hrs by broth microdilution method. Conditions: ATCC 10231, 48 h. The essentials:
as §1

The test system of experiment [13] is Cryptococcus neoformans. The experiment is described as follows: Antifungal activity against Cryptococcus neoformans ATCC 32264 assessed as growth inhibition at 62.5 ug/ml after 48 hrs by broth microdilution method. Conditions: ATCC 32264, 48 h. The essentials: as §1
In experiment [14] the test system is Candida albicans. The experiment is described as follows: Antifungal activity against Candida albicans ATCC 10231 assessed as growth inhibition at 250 ug/ml after 48 hrs by broth microdilution method. As to conditions: ATCC 10231, 48 h. The procedure, abridged:
as §1

The structures appear in SMILES notation.

Consider `Nc1nc(N)c2c(n1)NC(c1sc(Cl)nc1Cl)CC(c1ccc(F)cc1)=N2` (stereo unspecified), for which the inhibition at 31.25 µg/mL was determined as 11% with Cryptococcus neoformans [1] and 21.3% in the experiment with Candida albicans [11]. In addition, the values for the inhibition at 7.81 µg/mL in the experiment with Cryptococcus neoformans [2] and with Candida albicans [4] were 5.01% and 0%, respectively. In addition, the figures for the inhibition at 125 µg/mL with Candida albicans [3] and in the experiment with Cryptococcus neoformans [5] were 51.7% and 24.6%, respectively. For the same compound, the inhibition at 3.9 µg/mL was found to be 3.83% in the experiment with Cryptococcus neoformans [6] and 0% in the experiment with Candida albicans [12]. The inhibition at 62.5 µg/mL in the experiment with Candida albicans [7] came to 43.3%; with Cryptococcus neoformans [13], 12.8%. Besides, the inhibition at 250 µg/mL in the experiment on Cryptococcus neoformans [8] came to 25.5%; in the experiment on Candida albicans [14], 59.9%. In addition, the values for the inhibition at 15.62 µg/mL with Cryptococcus neoformans [9] and with Candida albicans [10] were 7.17% and 17.9%, respectively.

As to `COc1ccc(C2=Nc3c(N)nc(N)nc3NC(c3sc(Cl)nc3Cl)C2)cc1` (stereo unspecified), the inhibition at 31.25 µg/mL in the experiment on Cryptococcus neoformans [1] stood at 13.2%; with Candida albicans [11], 21.2%. The results for the inhibition at 7.81 µg/mL in the experiment on Cryptococcus neoformans [2] and with Candida albicans [4] were 6.04% and 12.4%, respectively. Further, the inhibition at 125 µg/mL in the experiment with Candida albicans [3] came to 54.6%; in the experiment with Cryptococcus neoformans [5], 46.9%. Also, the values for the inhibition at 3.9 µg/mL in the experiment with Cryptococcus neoformans [6] and in the experiment with Candida albicans [12] were 0% and 10.4%, respectively. For the same compound, the figures for the inhibition at 62.5 µg/mL in the experiment with Candida albicans [7] and in the experiment with Cryptococcus neoformans [13] were 23.2% and 23.1%, respectively. Moreover, the inhibition at 250 µg/mL in the experiment on Cryptococcus neoformans [8] was determined as 77.1%; with Candida albicans [14], 62.6%. For the same compound, the results for the inhibition at 15.62 µg/mL in the experiment on Cryptococcus neoformans [9] and with Candida albicans [10] were 7.79% and 15.7%, respectively.

Regarding `Nc1nc(N)c2c(n1)NC(c1sc(Cl)nc1Cl)CC(c1ccc3c(c1)OCO3)=N2` (stereo unspecified), the inhibition at 31.25 µg/mL with Cryptococcus neoformans [1] came to 7.07%; in the experiment on Candida albicans [11], 24.3%. The inhibition at 7.81 µg/mL came to 3.92% in the experiment with Cryptococcus neoformans [2] and 0% in the experiment with Candida albicans [4]. Moreover, the inhibition at 125 µg/mL was found to be 48.1% with Candida albicans [3] and 36.9% with Cryptococcus neoformans [5]. Further, the inhibition at 3.9 µg/mL in the experiment on Cryptococcus neoformans [6] and in the experiment on Candida albicans [12] was 0% in each case. The inhibition at 62.5 µg/mL came to 41.6% in the experiment with Candida albicans [7] and 19.5% in the experiment with Cryptococcus neoformans [13]. The inhibition at 250 µg/mL worked out at 58.5% in the experiment on Cryptococcus neoformans [8] and 56.8% in the experiment on Candida albicans [14]. For the same compound, the results for the inhibition at 15.62 µg/mL in the experiment with Cryptococcus neoformans [9] and in the experiment with Candida albicans [10] were 5.35% and 0%, respectively.

In the case of `Cc1ccc(C2=Nc3c(N)nc(N)nc3NC(c3sc(Cl)nc3Cl)C2)cc1` (stereo unspecified), the inhibition at 31.25 µg/mL is 6.47% in the experiment on Cryptococcus neoformans [1] and 8.7% in the experiment with Candida albicans [11]. The inhibition at 7.81 µg/mL was found to be 0.93% with Cryptococcus neoformans [2] and 0% in the experiment on Candida albicans [4]. Also, the inhibition at 125 µg/mL was determined as 21.3% in the experiment with Candida albicans [3] and 18.3% in the experiment with Cryptococcus neoformans [5]. Moreover, the inhibition at 3.9 µg/mL with Cryptococcus neoformans [6] and in the experiment on Candida albicans [12] was 0% each time. In addition, the inhibition at 62.5 µg/mL was determined as 13.5% with Candida albicans [7] and 9.2% in the experiment with Cryptococcus neoformans [13]. Besides, the inhibition at 250 µg/mL in the experiment with Cryptococcus neoformans [8] came out at 59.1%; in the experiment on Candida albicans [14], 55.5%. The inhibition at 15.62 µg/mL was determined as 4.57% in the experiment with Cryptococcus neoformans [9] and 1.41% in the experiment with Candida albicans [10].

The term inhibition denotes the change of the read-out against control, counted positive when it falls.
